The values below come from ChEMBL document CHEMBL2057119, “Small molecules that protect against β-amyloid-induced cytotoxicity by inhibiting aggregation of β-amyloid” (Bioorg Med Chem, 2012).

Activity calls are given as the source filed them.

The target of data set [1] is T1, Amyloid-beta precursor protein (Homo sapiens, UniProt P05067). The experiment in a line: Inhibition of amyloid beta (1 to 42) aggregation at 2 uM after 2 hrs by SDS-PAGE and PICUP technique. In a few lines: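 Aβ(1–42) was monomerized in HFIP (0.5 mM), dried, and redissolved in DMSO. It was incubated at 25 µM final in PBS (pH 7.3) with compound at 2 µM final for 2 h at 37 °C. Samples were photo-cross-linked (PICUP) with ammonium persulfate and Ru(bpy)3Cl2 using three 1 s irradiations, quenched, and boiled. Products were resolved on a 10–20% tris-tricine gel and silver-stained.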
T1 sequence (P05067 whole entry): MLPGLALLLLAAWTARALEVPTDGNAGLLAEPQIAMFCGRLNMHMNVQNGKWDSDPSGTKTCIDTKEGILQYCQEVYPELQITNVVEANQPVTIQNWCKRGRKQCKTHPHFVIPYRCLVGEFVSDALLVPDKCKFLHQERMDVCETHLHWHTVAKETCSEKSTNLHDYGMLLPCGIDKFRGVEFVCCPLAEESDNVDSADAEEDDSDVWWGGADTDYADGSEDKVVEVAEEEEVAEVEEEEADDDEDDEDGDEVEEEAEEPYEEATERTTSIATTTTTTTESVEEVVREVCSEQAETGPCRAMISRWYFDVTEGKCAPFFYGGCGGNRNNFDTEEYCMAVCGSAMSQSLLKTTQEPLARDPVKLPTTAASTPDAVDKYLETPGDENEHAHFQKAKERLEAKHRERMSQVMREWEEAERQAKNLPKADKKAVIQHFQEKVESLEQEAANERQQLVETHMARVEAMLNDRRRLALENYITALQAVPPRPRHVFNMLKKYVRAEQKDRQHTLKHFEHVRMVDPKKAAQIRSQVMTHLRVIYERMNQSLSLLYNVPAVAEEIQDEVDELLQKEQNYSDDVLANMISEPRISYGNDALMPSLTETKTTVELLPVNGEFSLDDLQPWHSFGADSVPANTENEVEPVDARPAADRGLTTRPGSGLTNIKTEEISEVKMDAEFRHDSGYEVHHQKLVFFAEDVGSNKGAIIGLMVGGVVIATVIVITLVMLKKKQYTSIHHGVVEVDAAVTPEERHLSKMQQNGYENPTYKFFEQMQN

Data set [2] concerns the target T1, Amyloid-beta precursor protein. As to the kind of experiment: Inhibition of amyloid beta (25 to 35)-induced cell death in mouse HT22 cells at 10 uM after 18 hrs by MTT assay. In kind it is cell-based. The conditions noted are these: HT-22, values are per cent of control. In outline: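 HT22 cells were plated at 5×10^3 cells/well, serum-starved in plain DMEM for 1 h, and pretreated with compound for 1 h. Aβ(25–35) was prepared as a 10 mM DMSO stock, diluted 10-fold in PBS, and aggregated for 1 h at room temperature. It was then added at a final 25 µM, and cells were incubated for 18 h. Viability was measured by MTT (4 h), then solubilization in DMF/SDS and absorbance at 570/630 nm.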
In general terms: Tetrazolium assays rely on reduction of a dye to a coloured formazan, in cell work by metabolically active cells.

Data set [3] deals with Mus musculus. The experiment in a line: Antialzheimer activity in ICR mouse assessed as reduction in amyloid beta (1 to 42)-induced spontaneous memory loss at 100 mg/kg, po measured after 2 days by object recognition task relative to control. In kind it is functional. On the set-up: scale not given: the % may be the effect or the level left. In outline:
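Male ICR mice received ICV pre-aggregated Aβ(1–42) at 10 nM (50 µL, 2.4 mm depth at bregma), then compound at 100 mg/kg po once daily. Object recognition ran on days 2–3. Exploration was counted as the nose directed at an object within 2 cm and/or touching it, and objects were cleaned to avoid olfactory cues. Preference index = exploration time for new object / total exploration time. n = 10, mean ± SEM.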

The subject of data set [4] is Mus musculus. As to the kind of experiment: Antialzheimer activity in po dosed ICR mouse assessed as reduction in amyloid beta (1 to 42)-induced spontaneous memory loss measured after 2 days by Y-maze test. It counts as functional, organism-based. In a few lines: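 Male ICR mice were injected ICV with 50 µL of Aβ(1–42) (10 nM, aggregated at 37 °C for 6 days). Various oral doses in the 50–200 mg/kg range followed, once daily. On day 2, each mouse moved freely in a three-arm Y-maze for 8 min. An arm entry required all four limbs inside, and spontaneous alternation was derived from the entry sequence. n = 10, mean ± SEM, t-test.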

The test system of data set [5] is Mus musculus. The experiment in a line: Antialzheimer activity in po dosed ICR mouse assessed as reduction in amyloid beta (1 to 42)-induced spontaneous memory loss measured after 2 days by object recognition task relative to control. It counts as functional, organism-based. In a few lines:
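ICV pre-aggregated Aβ(1–42) (10 nM, 50 µL) was given to male ICR mice, followed by once-daily oral doses in the 50–200 mg/kg series. The object recognition task ran on days 2–3. Exploration was defined as nose within 2 cm of and/or touching an object. Preference index = new-object exploration time / total exploration time. n = 10, mean ± SEM, t-test.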

Data set [6] has as its system Mus musculus. As to the kind of experiment: Antialzheimer activity in amyloid beta (1 to 42)-challenged ICR mouse assessed as decrease in escape latency at 100 mg/kg, po measured after 7 days by water maze test. In kind it is functional, organism-based. More on the design: dose 100 mg/kg. In outline: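 Male ICR mice were injected ICV with 50 µL of pre-aggregated Aβ(1–42) at 10 nM. Compound was then supplied for 7 days in pellet feed, each pellet containing 3 mg. Water maze training ran on days 3–7, and escape latency was recorded across training sessions. n = 10, mean ± SEM.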

Data set [7] relates to Mus musculus. The experiment in a line: Antialzheimer activity in ICR mouse assessed as increase in amyloid beta (1 to 42)-induced step-through latency at 100 mg/kg, po measured after 3 days by passive avoidance test. It counts as functional. In a few lines:
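Male ICR mice got 50 µL of pre-aggregated Aβ(1–42) by ICV injection at 2.4 mm depth at bregma. The peptide was a 250 µM DMSO stock diluted in PBS to 10 nM and aggregated at 37 °C for 4 days. Oral compound was given at 100 mg/kg once daily, with testing on days 3–4. Training used a 0.25 mA, 3 s shock; step-through latency into the dark compartment was measured 24 h later. n = 10, mean ± SEM, t-test.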

Data set [8] concerns the target T1, Amyloid-beta precursor protein. As to the kind of experiment: Inhibition of amyloid beta (1 to 42) fibril formation after 1 hr by ThT spectrofluorometric analysis. In a few lines:
(§1)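 ThT diluted to 5 µM in 50 mM glycine buffer was then added. After 10 s of shaking, fluorescence was read at excitation 450 nm and emission 480 nm, as a measure of fibril formation.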

Data set [9] shares this target. The experiment in a line: Inhibition of amyloid beta (1 to 42) fibril formation at 10 uM after 1 hr by ThT spectrofluorometric analysis. In outline: as §1
A short description of data set [10]: Cytotoxicity against mouse HT22 cells assessed as viability at 10 uM after 18 hrs by MTT assay. In kind it is cell-based, HT-22. The conditions noted are these: read-out: Activity. In outline:
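HT22 murine hippocampal cells were grown in DMEM with 10% FBS at 37 °C, 5% CO2, and plated at 5×10^3 cells/well. They were switched to plain DMEM and serum-starved for 1 h before exposure to compound at 10 µM for 18 h. MTT solution (5 mg/mL) was added for 4 h at 37 °C. Cells were solubilized in 50% DMF/10% SDS (pH 4.7) for 18 h, absorbance was read at 570/630 nm, and % cytotoxicity was calculated.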

Data set [11] concerns Mus musculus. As to the kind of experiment: Antialzheimer activity in ICR mouse assessed as reduction in amyloid beta (1 to 42)-induced spontaneous memory loss at 100 mg/kg, po measured after 2 days by Y-maze test. It counts as functional. More on the design: scale not given: the % may be the effect or the level left. In outline: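 Aβ(1–42) at 10 nM in PBS (from a 250 µM DMSO stock) was aggregated at 37 °C for 6 days, then injected ICV (50 µL, 2.4 mm depth at bregma) into male ICR mice. Compound was given at 100 mg/kg po once daily, and the Y-maze test was on day 2. Each mouse explored a three-arm maze freely for 8 min. An entry counted when all four limbs were in an arm; spontaneous alternation was scored as three consecutive different-arm entries. n = 10, mean ± SEM.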

The subject of data set [12] is Mus musculus. As to the kind of experiment: Antialzheimer activity in po dosed ICR mouse assessed as increase in amyloid beta (1 to 42)-induced step-through latency measured after 3 days by passive avoidance test. It counts as functional, organism-based. In a few lines:
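Male ICR mice received 50 µL of 10 nM Aβ(1–42) ICV at 2.4 mm depth at bregma, after pre-aggregation at 37 °C for 4 days. Oral doses were varied over 50–200 mg/kg, given once daily. Passive avoidance ran on days 3–4 with a 0.25 mA, 3 s training shock. Step-through latency to enter the dark compartment was recorded 24 h after training. n = 10, mean ± SEM, t-test.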

For `COc1ccc(/C=C/c2cc(/C=C/c3ccc(OC)c(O)c3)ncn2)cc1O`, the inhibition (as a rule, the relative decrease from the control value, in per cent) in data set [1] was “Active”. The viability, % of control in [2] stood at 91.8%. Further, the Activity was 7% in [3]; “Dose-dependent effect” in [4]; “Dose-dependent effect” in [5]; 72% in data set [11]; “Dose-dependent effect” in [12]. In addition, the result in data set [6] was Active. For the same compound, the Time in data set [7] is recorded as 144 s. In data set [8], the IC50 (usually the concentration that gives 50% inhibition) was 2100 nM. This compound also came in with an inhibition in data set [9] of 80.9%. In addition, the viability at 18 h, 10 µM in [10] was found to be 136%.
